Laboratory results: ChEMBL document CHEMBL1212779, “Ceftobiprole is superior to vancomycin, daptomycin, and linezolid for treatment of experimental endocarditis in rabbits caused by methicillin-resistant Staphylococcus aureus” (Antimicrob Agents Chemother, 2010)
Values after ≈ are worked out from the molar mass of the structure shown.

Experiments:
Staphylococcus aureus [1] = experiment: (§1) Antibacterial activity against methicillin-resistant Staphylococcus aureus COL infected New Zealand White rabbit aortic valve endocarditis model assessed as decrease in bacterial colony forming unit in kidney at 18 mg/kg, iv dosed every 24 hrs for 4 days (reference value: 4.4 +/- 1.0 log10CFU per gram tissue); format: functional
Staphylococcus aureus [2] = experiment: as §1, with “spleen” for “kidney”, “5.1” for “4.4”, “0.9” for “1.0”; format: functional
Staphylococcus aureus [3] = experiment: as §1, with “vegetation” for “kidney”, “8.4” for “4.4”, “0.7” for “1.0”; format: functional
Staphylococcus aureus [4] = experiment: as §1, with “at 25” for “at 18”, “mg/kg, im” for “mg/kg, iv”, “every 8” for “every 24”; format: functional; conditions: route intramuscular
Staphylococcus aureus [5] = experiment: as §1, with “in spleen” for “in kidney”, “at 25” for “at 18”, “mg/kg, im” for “mg/kg, iv”, “every 8” for “every 24”, “value: 5.1” for “value: 4.4”, “+/- 0.9” for “+/- 1.0”; format: functional; conditions: route intramuscular
Staphylococcus aureus [6] = experiment: as §1, with “in vegetation” for “in kidney”, “at 25” for “at 18”, “mg/kg, im” for “mg/kg, iv”, “every 8” for “every 24”, “value: 8.4” for “value: 4.4”, “+/- 0.7” for “+/- 1.0”; format: functional; conditions: route intramuscular
Oryctolagus cuniculus [7] = experiment: Plasma concentration in Staphylococcus aureus COL infected New Zealand White rabbit aortic valve endocarditis model at 25 mg/kg, im dosed every 8 hrs for 4 days; format: ADME, organism-based; design: dose 25 mg/kg, route intramuscular; conditions: in vivo
Summary of the method: (§2)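 Rabbits with catheter-induced aortic valve endocarditis received about 1.5 × 10^7 CFU COL iv in 1 ml 0.9% saline 48 h after catheter placement. Dosing started 16–18 h post-infection. Plasma was sampled 1 h post-dose from at least three rabbits per group and assayed by HPLC against plasma standard curves. Each value is the mean of two determinations; detection limit ≤0.5 μg/ml.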

Staphylococcus aureus [8] = experiment: Antibacterial activity against methicillin-resistant Staphylococcus aureus COL; format: functional
Staphylococcus aureus [9] = experiment: as §1, with “spleen” for “kidney”, “30” for “18”, “12” for “24”, “5.1” for “4.4”, “0.9” for “1.0”; format: functional
Staphylococcus aureus [10] = experiment: as §1, with “vegetation” for “kidney”, “30” for “18”, “12” for “24”, “8.4” for “4.4”, “0.7” for “1.0”; format: functional
Staphylococcus aureus [11] = experiment: as §1, with “30” for “18”, “12” for “24”; format: functional
Oryctolagus cuniculus [12] = experiment: Plasma concentration in Staphylococcus aureus COL infected New Zealand White rabbit aortic valve endocarditis model at 30 mg/kg, iv dosed every 12 hrs for 4 days; format: ADME, organism-based; design: dose 30 mg/kg, route intravenous; conditions: in vivo
Summary of the method: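 Plasma was drawn 1 h after dosing from at least 3 rabbits and assayed by HPLC. Each value averages two determinations, read from plasma standard curves. The detection limit was ≤0.5 μg/ml.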

[13] = Half life in Staphylococcus aureus COL infected New Zealand White rabbit aortic valve endocarditis model at 30 mg/kg, iv dosed every 12 hrs for 4 days; format: ADME, organism-based, Oryctolagus cuniculus; design: dose 30 mg/kg, route intravenous; conditions: in vivo
Staphylococcus aureus [14] = experiment: as §1, with “in vegetation” for “in kidney”, “at 75” for “at 18”, “mg/kg, sc” for “mg/kg, iv”, “every 8” for “every 24”, “value: 8.4” for “value: 4.4”, “+/- 0.7” for “+/- 1.0”; format: functional; conditions: route subcutaneous
Staphylococcus aureus [15] = experiment: as §1, with “in spleen” for “in kidney”, “at 75” for “at 18”, “mg/kg, sc” for “mg/kg, iv”, “every 8” for “every 24”, “value: 5.1” for “value: 4.4”, “+/- 0.9” for “+/- 1.0”; format: functional; conditions: route subcutaneous
Staphylococcus aureus [16] = experiment: as §1, with “at 75” for “at 18”, “mg/kg, sc” for “mg/kg, iv”, “every 8” for “every 24”; format: functional; conditions: route subcutaneous
Oryctolagus cuniculus [17] = experiment: Plasma concentration in Staphylococcus aureus COL infected New Zealand White rabbit aortic valve endocarditis model at 75 mg/kg, sc dosed every 8 hrs for 4 days; format: ADME, organism-based; design: dose 75 mg/kg, route subcutaneous; conditions: in vivo; summary of the method: as §2

## CCCCCCCCCC(=O)N[C@@H](Cc1c[nH]c2ccccc12)C(=O)N[C@H](CC(N)=O)C(=O)N[C@@H](CC(=O)O)C(=O)N[C@@H]1C(=O)NCC(=O)N[C@@H](CCCN)C(=O)N[C@@H](CC(=O)O)C(=O)N[C@H](C)C(=O)N[C@@H](CC(=O)O)C(=O)NCC(=O)N[C@H](CO)C(=O)N[C@@H]([C@H](C)CC(=O)O)C(=O)N[C@@H](CC(=O)c2ccccc2N)C(=O)O[C@@H]1C
Staphylococcus aureus [1]
  log10CFU/g: 2.6
Staphylococcus aureus [2]
  log10CFU/g: 2.3
Staphylococcus aureus [3]
  log10CFU/g: 3.6

## Nc1nc(/C(=N/O)C(=O)N[C@@H]2C(=O)N3C(C(=O)O)=C(/C=C4\CCN([C@@H]5CCNC5)C4=O)CS[C@H]23)ns1 [CEFTOBIPROLE]
Staphylococcus aureus [4]
  log10CFU/g: 1.7
Staphylococcus aureus [5]
  log10CFU/g: 1.8
Staphylococcus aureus [6]
  log10CFU/g: 2.1
Oryctolagus cuniculus [7]
  Cp: 14400 ng/mL

## CCOc1ccc2ccccc2c1C(=O)N[C@@H]1C(=O)N2[C@@H]1SC(C)(C)[C@@H]2C(=O)O [NAFCILLIN]
Staphylococcus aureus [8]
  MIC: 256 µg/mL (≈ 618 µM)

## CN[C@H](CC(C)C)C(=O)N[C@H]1C(=O)N[C@@H](CC(N)=O)C(=O)N[C@H]2C(=O)N[C@H]3C(=O)N[C@H](C(=O)N[C@H](C(=O)O)c4cc(O)cc(O)c4-c4cc3ccc4O)[C@H](O)c3ccc(c(Cl)c3)Oc3cc2cc(c3O[C@@H]2O[C@H](CO)[C@@H](O)[C@H](O)[C@H]2O[C@H]2C[C@](C)(N)[C@H](O)[C@H](C)O2)Oc2ccc(cc2Cl)[C@H]1O [VANCOMYCIN]
Staphylococcus aureus [9]
  log10CFU/g: 3.3
Staphylococcus aureus [10]
  log10CFU/g: 5.9
Staphylococcus aureus [11]
  log10CFU/g: 3.1
Oryctolagus cuniculus [12]
  Cp: 34000 ng/mL
[13]
  half-life: 1.33 h

## CC(=O)NC[C@H]1CN(c2ccc(N3CCOCC3)c(F)c2)C(=O)O1 [LINEZOLID]
Staphylococcus aureus [14]
  log10CFU/g: 5.9
Staphylococcus aureus [15]
  log10CFU/g: 2.9
Staphylococcus aureus [16]
  log10CFU/g: 2.5
Oryctolagus cuniculus [17]
  Cp: 28200 ng/mL
